Measurements collected from several papers.
Lines come from different studies, so protocols differ.
Action: inhibitor
CDK7: Cyclin-dependent kinase 7 (CDK7, Homo sapiens, UniProt P50613)
CDK7 with cyclin H: Cyclin-dependent kinase 7, with cyclin H (CDK7, Homo sapiens, UniProt P50613)

SMILES | target | effect on | technique | tested at | inhibition [%]
c1ccc(CNc2nc(N3CCOc4ccccc43)nc3c2CCCC3)cc1 | CDK7 | target engagement in cells | chemoproteomics | 20 mM | -1.7
C=CC(=O)Nc1cc(Nc2nccc(Nc3cc(Cl)c(F)cc3C(C)(C)O)n2)c(OC)cc1N1CC[C@@H](N(C)C)C1 | CDK7 with cyclin H | enzyme activity | – | 1 µM | 14
O=C(O)c1cc(O)c(O)c(O)c1 | CDK7 with cyclin H | enzyme activity | ADP detection | 10 µM | -3
COc1cc(-c2cc(-c3ccc(N4CCNCC4)cc3)cnc2C)cc(OC)c1OC | CDK7 | enzyme activity | – | 1 µM | 2
Cc1ccc(Nc2nccc(N(C)c3ccc4c(C)n(C)nc4c3)n2)cc1S(N)(=O)=O | CDK7 with cyclin H | enzyme activity | – | 10 µM | 34
Cn1cnc(Br)c1C1=CN(c2ncnc3[nH]cnc23)CCS1 | CDK7 | enzyme activity | radiometric | 50 nM | 21.6
COC(=O)[C@H]1[C@H]2C[C@@H]3c4[nH]c5cc(OC)ccc5c4CCN3C[C@H]2C[C@@H](OC(=O)c2cc(OC)c(OC)c(OC)c2)[C@@H]1OC | CDK7 with cyclin H | enzyme activity | ADP detection | 10 µM | -37.8
COc1cccc2c(NCc3ccccc3)nc(-n3c(N)nc4ccccc43)nc12 | CDK7 | target engagement in cells | chemoproteomics | 20 mM | 2.5
Cc1ccc(-n2nc(C(C)(C)C)cc2NC(=O)Nc2ccc(OCCN3CCOCC3)c3ccccc23)cc1 | CDK7 | enzyme activity | – | 10 µM | 17
COC1=C(OC)C(=O)C(C/C=C(\C)CC/C=C(\C)CC/C=C(\C)CC/C=C(\C)CC/C=C(\C)CC/C=C(\C)CC/C=C(\C)CC/C=C(\C)CC/C=C(\C)CCC=C(C)C)=C(C)C1=O | CDK7 with cyclin H | enzyme activity | ADP detection | 10 µM | 6.6
